According to article PMC6453127 (Biochimica et biophysica acta. General subjects, 2017):
Entries after “also recorded” stand apart in the source; their conditions may differ.

Legend:
[1] = mouse xenograft models; ref http://dtp.cancer.gov; cited from earlier work
[2] = target: Hsp90α (Homo sapiens, UniProt P07900); test: DARTs assay, full-length recombinant Hsp90α, pronase proteolysis; type: binding; conditions: 200 μM compound
[3] = target: T1, GST-Hsp90α CTD (Homo sapiens, UniProt P07900); test: ADH aggregation; type: biochemical
Summary of the method: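 Reaction: 6.2 μM equine ADH, with or without 500 nM GST-Hsp90α CTD and compound. Aggregation induced at 55 °C, read as absorbance at 360 nm every minute for 90 min. The 90-min endpoint was used, with the mean of ADH alone set to 100%. Three independent experiments.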

[4] = target: full-length Hsp90α (Homo sapiens, UniProt P07900); test: BS3 crosslinking assay, full length Hsp90α; type: biochemical; conditions: 2 μM protein; BS3 crosslinker
Summary of the method: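 Full-length Hsp90α used at 2 μM in 50 mM NaPO₄ and 150 mM NaCl, preincubated with compound for 1 h at room temperature. BS3 crosslinker added at 66–200 μM final for 1 h at RT, then quenched with 50 mM Tris-HCl pH 7.5 for 15 min. Analysed by 10% SDS-PAGE and western blot.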

[5] = target: T1, GST-Hsp90α CTD; test: ATP-agarose pulldown, Hsp90 CTD; type: binding; conditions: 200 μM compound, 6 μM CTD
[6] = target: GST-Hsp90α CTD (626–732) (Homo sapiens, UniProt P07900); test: DARTs assay with GST-Hsp90α CTD; type: binding; conditions: 200 μM compound
[7] = tested on: DU-145; test: NCI-60 screen, DU-145 prostate cancer cell line; type: cell-based, human; conditions: NCI re-screen
Summary of the method: (§1)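 NCI Developmental Therapeutics Program re-screen, 5-concentration dose response. Growth measured by SRB staining.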

[8] = tested on: Lewis lung carcinoma; conditions: 3.12 mg/kg; Lewis lung carcinoma mouse model; ref http://dtp.cancer.gov; cited from earlier work
[9] = target: Hsp70 (Homo sapiens, UniProt P0DMV8); test: Transcreener ADP Hsp70 ATPase assay; type: biochemical; conditions: 0.5 μM Hsp70; up to 200 μM
Summary of the method: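 Stopped with EDTA stop-and-detect buffer containing ADP² antibody-IRDye QC-1 and 8 nM ADP Alexa594 tracer, 1 h at RT. Endpoint fluorescence intensity read. Three experiments, four-parameter logistic fit.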

[10] = target: T1, GST-Hsp90α CTD; test: BS3 crosslinking assay, GST-Hsp90α CTD; type: biochemical; conditions: 2 μM protein; NSC145366 10 μM to 100 μM
[11] = tested on: PC3; test: NCI-60 screen, PC3 prostate cancer cell line; type: cell-based, human; conditions: NCI re-screen
Summary of the method: as §1

[12] = target: His6-Hsp90β CTD (Homo sapiens, UniProt P08238); test: BS3 crosslinking dimerization/oligomerization assay, His6-Hsp90β CTD; type: biochemical; conditions: 2 μM protein; BS3 crosslinker
[13] = target: T2, Hsp90β (Homo sapiens, UniProt P08238); test: Competitive displacement of FITC-GA; type: binding; conditions: competitor 3 nM to 3 μM; 60 nM Hsp90β, 5 nM FITC-GA
[14] = tested on: Hsp90 CTD; test: DTT-induced insulin aggregation chaperone assay; type: biochemical; conditions: 100 μM compound; 10 μM Hsp90 CTD
Summary of the method: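 200 μM insulin preincubated with 10 μM Hsp90 CTD, with or without compound, in 10 mM NaPO₄ and 100 mM NaCl at 30 °C for 1 h. Aggregation induced with 20 mM DTT and followed by absorbance at 650 over 40 min in a plate reader.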

[15] = target: T3, GST-Hsp90α NTD (Homo sapiens, UniProt P07900); test: BS3 crosslinking assay, GST-Hsp90α NTD; type: biochemical; conditions: 2 μM protein
Summary of the method: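 2 μM protein buffer-exchanged into 50 mM NaPO₄ and 150 mM NaCl, then preincubated with compound for 1 h at room temperature. BS3 added at 66–200 μM final for 1 h at RT, then quenched with 50 mM Tris-HCl pH 7.5 for 15 min. Boiled in SDS dye, run on 10% SDS-PAGE, western-blotted and probed with anti-GST antibody.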

[16] = tested on: LNCaP cells; test: Cytotoxicity to LNCaP cells; type: cell-based; conditions: 5 μM; data not shown
[17] = target: GST-Hsp90α NTD (9–236) (Homo sapiens, UniProt P07900); test: DARTs assay with GST-Hsp90α NTD; type: binding; conditions: 200 μM compound
[18] = target: BSA (Bos taurus, UniProt P02769); test: Crosslinking specificity control with BSA; type: biochemical
[19] = target: T2, Hsp90β; test: Microscale thermophoresis; type: binding; conditions: read-out: Kd (MST); labeled Hsp90β 40 nM
[20] = target: T3, GST-Hsp90α NTD; test: ATP-agarose pulldown, Hsp90 NTD; type: binding; conditions: 200 μM compound, 6 μM NTD
[21] = tested on: Hsp90; test: Luciferase refolding assay in rabbit reticulocyte lysate; type: biochemical
Summary of the method: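 Recombinant luciferase at 100 μg/mL in Tricine pH 7.8 buffer (MgCl₂, DTT, EDTA, 10% glycerol, 10 mg/mL BSA), heat-denatured at 41 °C for 30 min. Then added to rabbit reticulocyte lysate preincubated at 30 °C with compound. Aliquots taken every 15 min for 90 min into luciferase reagent and luminescence read. DMSO at 90 min set to 100%. Triplicate.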

[22] = tested on: LNCaP cells; test: Western blot of Hsp90 clients and heat shock proteins in LNCaP cells; type: cell-based; conditions: 48 h
Summary of the method: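 ATCC LNCaP cells kept in ATCC-recommended medium, authenticated and used within 20 passages. Cells treated for 48 h, trypsinised, PBS-washed and lysed in RIPA with protease inhibitors, 1 mM PMSF, 0.1% Triton X-100 and 1 mM DTT. Protein measured by Bradford before western blot. Band intensities of treated samples expressed as percentage of vehicle.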

[23] = target: T2, Hsp90β; test: Transcreener ADP Hsp90 ATPase assay; type: biochemical; conditions: read-out: IC50, Hsp90β ATPase function; 0.5 μM Hsp90β, 250 μM ATP, 37 °C 30 min

T2 sequence (P08238 whole entry): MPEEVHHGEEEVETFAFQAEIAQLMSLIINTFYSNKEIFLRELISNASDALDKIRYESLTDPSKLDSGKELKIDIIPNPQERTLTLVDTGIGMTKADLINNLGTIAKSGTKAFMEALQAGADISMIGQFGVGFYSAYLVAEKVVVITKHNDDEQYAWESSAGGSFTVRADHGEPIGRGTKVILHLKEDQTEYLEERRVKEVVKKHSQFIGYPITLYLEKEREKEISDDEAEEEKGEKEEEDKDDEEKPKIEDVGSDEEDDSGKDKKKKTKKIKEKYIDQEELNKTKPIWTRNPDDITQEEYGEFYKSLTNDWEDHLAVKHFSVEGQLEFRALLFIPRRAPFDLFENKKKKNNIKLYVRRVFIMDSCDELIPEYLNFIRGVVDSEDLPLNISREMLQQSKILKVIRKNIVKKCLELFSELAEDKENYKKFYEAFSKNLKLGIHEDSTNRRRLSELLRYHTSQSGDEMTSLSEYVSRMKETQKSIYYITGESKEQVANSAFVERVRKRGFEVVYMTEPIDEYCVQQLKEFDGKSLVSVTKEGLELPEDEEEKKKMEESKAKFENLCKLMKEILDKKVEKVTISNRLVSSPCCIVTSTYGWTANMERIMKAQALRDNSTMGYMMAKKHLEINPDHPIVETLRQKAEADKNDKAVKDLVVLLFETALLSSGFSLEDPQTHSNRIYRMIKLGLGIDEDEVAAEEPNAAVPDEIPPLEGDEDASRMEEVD
Chain of His6-Hsp90β CTD (P08238 530-724): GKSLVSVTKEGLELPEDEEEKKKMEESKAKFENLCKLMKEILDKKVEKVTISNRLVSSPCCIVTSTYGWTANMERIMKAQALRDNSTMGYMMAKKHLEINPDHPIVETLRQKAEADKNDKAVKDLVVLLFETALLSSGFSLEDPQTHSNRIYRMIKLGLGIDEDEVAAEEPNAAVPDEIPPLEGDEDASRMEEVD
Chain of BSA (P02769 25-607): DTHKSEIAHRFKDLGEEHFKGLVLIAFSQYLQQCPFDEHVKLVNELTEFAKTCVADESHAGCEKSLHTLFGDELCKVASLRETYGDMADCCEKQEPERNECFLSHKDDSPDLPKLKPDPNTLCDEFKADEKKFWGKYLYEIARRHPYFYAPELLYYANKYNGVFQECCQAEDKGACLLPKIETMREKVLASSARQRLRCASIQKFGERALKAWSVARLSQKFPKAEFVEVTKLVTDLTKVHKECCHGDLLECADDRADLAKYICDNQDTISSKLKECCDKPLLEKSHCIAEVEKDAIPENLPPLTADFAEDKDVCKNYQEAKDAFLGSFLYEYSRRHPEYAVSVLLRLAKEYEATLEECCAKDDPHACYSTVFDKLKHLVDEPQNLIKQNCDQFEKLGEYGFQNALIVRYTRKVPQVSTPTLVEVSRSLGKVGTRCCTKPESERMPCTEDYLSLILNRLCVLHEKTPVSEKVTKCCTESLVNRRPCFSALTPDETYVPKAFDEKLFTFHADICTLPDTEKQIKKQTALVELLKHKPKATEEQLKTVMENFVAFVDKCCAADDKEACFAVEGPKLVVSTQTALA
Chain of Hsp70 (P0DMV8 whole entry): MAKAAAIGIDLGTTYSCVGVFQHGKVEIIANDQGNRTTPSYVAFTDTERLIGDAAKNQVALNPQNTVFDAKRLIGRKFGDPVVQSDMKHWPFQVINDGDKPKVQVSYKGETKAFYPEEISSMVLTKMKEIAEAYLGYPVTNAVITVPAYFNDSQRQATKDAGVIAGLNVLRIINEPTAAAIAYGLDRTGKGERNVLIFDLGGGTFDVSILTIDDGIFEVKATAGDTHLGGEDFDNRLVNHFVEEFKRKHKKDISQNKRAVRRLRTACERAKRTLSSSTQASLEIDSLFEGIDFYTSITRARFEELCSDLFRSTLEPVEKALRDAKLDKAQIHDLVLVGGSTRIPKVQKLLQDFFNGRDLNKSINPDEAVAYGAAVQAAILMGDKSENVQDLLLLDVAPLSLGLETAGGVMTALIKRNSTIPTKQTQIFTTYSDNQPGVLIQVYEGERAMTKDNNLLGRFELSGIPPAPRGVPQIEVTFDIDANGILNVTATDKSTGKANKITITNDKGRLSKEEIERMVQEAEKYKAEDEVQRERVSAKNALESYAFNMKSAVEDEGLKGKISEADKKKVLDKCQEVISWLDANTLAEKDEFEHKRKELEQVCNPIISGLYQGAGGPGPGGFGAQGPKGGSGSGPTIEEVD

CC(C)(C)CC(C)(C)NCC(O)COc1ccc(C(C)(C)c2ccc(OCC(O)CNC(C)(C)CC(C)(C)C)cc2)cc1.Cl (stereo not drawn) [NSC145366, 1-(4-(2-(4-(2-hydroxy-3-(2,4,4-trimethylpentan-2-ylami-no)propoxy)phenyl)propan-2-yl)phenoxy)-3-(2,4,4-trimethylpentan-2-ylamino)propan-2-ol hydrochloride]
toxic dose [1]: ≥ 6.25 mg/kg | protection of Hsp90α from pronase degradation (DARTs) [2]: protection of Hsp90α was clearly observed | level of ADH aggregation, dose dependence ([3]; 10 μM to 40 μM): increases the level of ADH aggregation in a dose dependent manner | inhibition of Hsp90 CTD chaperone (anti-aggregation) activity, ADH aggregation assay ([3]; 40 μM compound, 500 nM Hsp90 CTD, 55 °C, end point 90 min): completely eliminates CTD chaperone activity | oligomerization state of full-length Hsp90α (crosslinking) [4]: presence of a higher-order oligomer | inhibition of CTD binding to ATP-agarose [5]: does not disrupt NTD or CTD binding to ATP | protection of Hsp90 CTD from pronase degradation (DARTs) [6]: protects the Hsp90 CTD from pronase degradation | GI50 [7]: 1380 nM | antitumor activity, treated/control [8]: 68% | inhibition of Hsp70 ATPase function [9]: no inhibitory activity up to 200 μM | oligomerization state of GST-Hsp90α CTD (crosslinking) [10]: induced CTD oligomerization increases in a dose dependent manner | GI50 [11]: 1850 nM | oligomerization state of His6-Hsp90β CTD (crosslinking) [12]: even higher order oligomerized species; also recorded: CTD monomer band was eliminated | competition with FITC-GA binding to Hsp90β [13]: does not compete with FITC-GA binding | inhibition of CTD chaperone activity, insulin aggregation [14]: inhibits CTD chaperone activity | oligomerization of GST-Hsp90α NTD (crosslinking) [15]: no effect on oligomerization of the NTD | cytotoxicity to LNCaP cells [16]: completely cytotoxic | protection of Hsp90 NTD from pronase degradation (DARTs) [17]: no protection observed | oligomerization of BSA [18]: does not induce oligomerization of BSA | Kd [19]: ~3800 nM | inhibition of NTD binding to ATP-agarose [20]: does not disrupt NTD or CTD binding to ATP | level of inhibition of luciferase refolding compared with Cm A1 ([21]; 25 and 50 μM): greater than C-terminal inhibitor Cm A1 | luciferase refolding (luciferase activity vs vehicle) ([21]; rabbit reticulocyte lysate, 90 min): decreased luciferase activity as compared to vehicle treated lysates | induction of classical heat shock response (Hsp70, Hsp27, Hsp40) [22]: not detectable | AR expression level compared to DMSO ([22]; 1 μM and 3 μM): 50% | Akt expression ([22]; 1 μM and 3 μM): do not show significant downregulation | BRAF expression ([22]; 1 μM and 3 μM): do not show significant downregulation | BRCA1 expression level compared to DMSO ([22]; 3 μM): 15% | Hsp40 expression ([22]; 3 μM): only appears to induce Hsp40 expression after 48 h cellular treatment at the highest concentration | IC50 [23]: ~109000 nM
